# High-throughput results as filed in PubChem BioAssay.
# This is a sample that favours compounds with a hit; in the whole collection about 3.9% have one here.
# ABCB6 inh MLPCN: ABCB6 transporter inhibitors, primary screen, K562-ABCB6 cells, flow cytometry, MLPCN library; K562-ABCB6 porphyrin accumulation, 1 h; hits give low values; hit rate 0.19% among 360,000; ATP-binding cassette sub-family B member 6 (Homo sapiens), Q9NP58; fluorescence ratio to DMSO, % at 10 µM; AID 602162, 2011;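 active = fluorescence ratio to DMSO below 75%, the collection mean minus 3 SD; inconclusive = too few cells collected in the well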;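 also: signal is porphyrin accumulated inside mitochondria; lower ratio means ABCB6 inhibition with less porphyrin fluorescence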
# FXN GAA850 act: FXN promoter activators, primary screen, cell-based, luciferase luminescence, HEK293 lucGAA850; HEK293 lucGAA850 FXN promoter luciferase reporter, 24 h; percent of 10 µM SAHA response; activation, % at 6 µM; hit rate 0.56% among 360,000;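 active = activation above the average of all compounds screened plus 3 SD, cutoff fixed separately per campaign, cut at about 7.5% in these data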
# SR-BI HDL uptake: inhibitors of SR-BI mediated HDL lipid uptake, primary screen, ldlA[mSR-BI] cells, fluorescence, single point; Scavenger receptor class B member 1 (Mus musculus), Q61009; ldlA[mSR-BI] CHO cells, DiI-HDL uptake fluorescence, 3 h; inhibition, % at 12.5 µM; hit rate 0.96% among 320,000; AID 488896, 2010;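 active = mean replicate inhibition of at least 70% and a set share of replicates each scoring 70 or more; inconclusive = meets just one of the two criteria; inactive = fails both criteria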
# HIF activator: HIF pathway transcriptional activators, primary screen, cell-based, U2OS HRE-luciferase, luminescence. U2OS HRE-luciferase reporter; normalized: DMSO 0%, desferrioxamine 100%. activation, % at 7.5 µM (by protocol). hit rate 0.32% among 300,000. AID 1910, 2009;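 active = mean activation of at least 10% of the iron chelator positive control signal, with at least half of replicates also reaching 10%; inconclusive = mean and replicate majority disagree about reaching 10%; inactive = mean and most replicates under 10%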
# AHR act: AHR activators, primary screen, cell-based, luminescence, luciferase reporter, human; AID 2796, 2010; activation, % at 5 µM; hit rate 2.5% among 320,000; AHR-responsive luciferase reporter cells; in the data active = activation above about 47%
# SR-BI DiI-HDL act: activators of SR-BI mediated DiI-HDL uptake, primary screen, ldlA[mSR-BI] CHO cells, DiI fluorescence; 3 h; 100 = double the neutral-control signal; activation, % at 12.5 µM; hit rate 0.096% among 320,000; AID 504775, 2011;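 active = mean replicate activation of at least 60% and every replicate at or above 60%; inconclusive = mean or all-replicate condition met, but not both; inactive = mean below 60% and not all replicates reaching 60%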
#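 Material – SR-BI-overexpressing, LDLR-lacking CHO cells · Medium – BSA-supplemented, HEPES-buffered Ham's F12, pH 7.4 · Doses – single concentration · Times – compound with DiI-HDL co-incubation, 3 h at 37 °C · Measured by – bottom-read fluorescence, 550/595 nm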
# AHR act confirm: AHR activators, confirmation, cell-based, luminescence, luciferase reporter, human | shares compounds with AHR act | human cells, AHR-responsive luciferase reporter | activation, % at 9 µM | hit rate 87% among 2,300 | AID 2845, 2010; in the data active = activation above about 49%;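 also: HepG2 hepatoma cells carrying a DRE-driven firefly luciferase reporter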
# PXR act counter: human PXR activators, counter-screen for AHR activator project, cell-based, luciferase luminescence; activation, % at 11.6 µM; cell-based PXR reporter; hit rate 88% among 2,300; shares compounds with AHR act; in the data active = activation above about 11%;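 also: human hepatoma DPX-2 cells expressing full-length human PXR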
# Target sequence (O75469 whole entry, looked up): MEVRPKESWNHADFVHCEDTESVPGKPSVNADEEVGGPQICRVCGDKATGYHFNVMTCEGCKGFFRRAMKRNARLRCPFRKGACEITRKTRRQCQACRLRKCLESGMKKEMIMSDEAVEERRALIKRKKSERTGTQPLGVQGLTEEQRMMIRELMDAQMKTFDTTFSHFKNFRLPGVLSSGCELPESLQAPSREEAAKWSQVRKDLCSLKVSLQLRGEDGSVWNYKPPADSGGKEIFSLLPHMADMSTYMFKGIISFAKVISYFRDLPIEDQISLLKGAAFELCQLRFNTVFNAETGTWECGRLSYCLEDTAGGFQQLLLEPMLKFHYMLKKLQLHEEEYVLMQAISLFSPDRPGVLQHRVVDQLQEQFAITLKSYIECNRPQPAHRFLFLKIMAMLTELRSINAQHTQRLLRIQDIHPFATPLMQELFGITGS
# Numbers stand for hits; i = inactive; ? = inconclusive; nt = not tested or not shown.
SMILES,ABCB6 inh MLPCN,FXN GAA850 act,SR-BI HDL uptake,HIF activator,AHR act,SR-BI DiI-HDL act,AHR act confirm,PXR act counter
CCOC(=O)c1sc(NC(=O)c2ccc(Cl)s2)cc1C,i,i,i,nt,i,i,nt,nt
CCOC(=O)C1=C(C)OC(N)=C(C#N)C1c1ccccc1 (centres undefined),i,i,nt,i,i,nt,nt,nt
Cc1cc(C)c2[nH]c(O)c(N=NC3=NC(=O)CS3)c2c1,i,i,nt,i,95,nt,118,16
O=C(Nc1ccc(Br)cc1)c1cc(-c2ccncc2)nc2ccccc12,i,i,i,nt,109,i,97,12
Cn1cc(/C=N\NC(=O)c2cccs2)c2ccccc21,i,i,i,i,149,i,110,21
O=c1c2c(-c3ccccc3)csc2nc2c3ccccc3c(NCCN3CCOCC3)nn12,i,i,i,i,nt,i,nt,nt
CCn1c2ccccc2c2cc(NC(=O)C(C)C)ccc21,i,i,i,i,i,i,nt,nt
Cc1cc(O)cc(O)c1-c1onc(C(F)(F)F)c1-c1cscn1,i,i,i,i,i,i,nt,nt
Cc1ccc(C(=O)N/N=C/c2ccc3c(c2)OCO3)o1,i,i,i,i,142,i,98,21
COc1ccc(N2C(=O)N3[C@H](c4ccc(Br)cc4)[C@@H]4C(=O)N(C(C)(C)C)C(=O)[C@@H]4[C@]3(Cc3ccccc3)C2=O)cc1,i,i,i,i,i,i,nt,nt
O=C1c2cccc3cccc(c23)C(=O)N1CCN1CCN(C(=S)Nc2ccccc2)CC1,i,i,72,i,98,i,101,98
Cc1onc(-c2ccccc2)c1C(=O)Nc1ccccc1NC(=O)c1c(-c2ccccc2)noc1C,i,i,i,i,i,i,nt,nt
N/C(=N\c1nc2ccccc2o1)NC(=O)c1ccc(F)cc1,i,i,i,i,83,i,145,30
COC(=O)C1=C(C(=O)OC)[C@]2([C@H]3CC=CCN[C@@H](Cc4ccccc4)C(=O)N3Cc3ccccc3)C=C[C@H]1O2,i,i,i,nt,nt,i,nt,nt
Cn1c2ccccc2c(=O)c2ccc(NCCc3cccs3)cc21,i,10.0,i,nt,111,i,i,113
COc1ccc(C2=NN(S(C)(=O)=O)C(c3ccc4nccnc4c3)C2)cc1 (centres undefined),i,i,i,i,i,i,nt,nt
CCCNC(=O)CCn1c(-c2ccc(C)cc2)cc(C(=O)OCC)c1C,i,i,i,i,i,i,nt,nt
COc1ccc(CCNc2nc(-c3ccccn3)cs2)cc1OC,i,i,nt,i,85,nt,80,27
CCC(C)Sc1ccc(-c2nc3ccc(C)cn3c2NCc2ccccc2)cc1OC (centres undefined),i,i,i,i,i,i,nt,nt
Cc1cc(/C=N/NC(=O)c2cccs2)c(C)n1-c1cnccn1,i,i,i,i,110,i,118,21
CSCc1c(C(=O)Nc2ccc3c(c2)OCO3)oc2ccccc12,i,i,i,i,92,i,109,45
S=c1[nH]c(-c2ccccc2)cn1/N=C/c1cccnc1,i,i,nt,i,82,nt,102,17
Cc1ccc2nc3c(cc2c1)c(NC(=O)c1cccnc1)nn3C,i,i,i,i,107,?,118,25
O=c1c2ccccc2oc2ccccc12,i,i,nt,nt,nt,nt,nt,nt
Cc1ccnc2ccc(-c3nc4ccccc4o3)cc12,i,i,i,nt,87,i,183,54
SMILES,ABCB6 inh MLPCN,FXN GAA850 act,SR-BI HDL uptake,HIF activator,AHR act,SR-BI DiI-HDL act,AHR act confirm,PXR act counter
CCCCNC(=S)N(C)/N=C/c1ccc2c(c1)OCO2,i,i,i,i,159,i,68,26
O=C(Nc1nc2c(Cl)cccc2s1)c1ccc(Br)o1,i,i,i,i,102,i,105,67
O=C1c2cccc3cccc(c23)C(=O)N1CCN1CCN(C(=S)Nc2ccc(Cl)cc2)CC1,i,i,i,i,97,i,110,65
Cn1c(-c2ccc3ccccc3n2)nc2cnccc21,i,i,i,i,89,i,119,23
C=CCNC(=S)N/N=C/c1cn(C)c2ccccc12,i,i,nt,i,95,nt,74,167
CC/C(=N\NC(=O)c1c[nH]c2ccccc12)c1cccs1,i,i,i,i,83,i,151,55
Brc1cccc(-c2nnc(-c3ccccc3)o2)c1,i,i,i,nt,121,i,134,28
Cc1ccc(OCC(=O)NNC(=O)Cn2c(=O)cnc3ccccc32)cc1,i,i,i,i,i,i,nt,nt
CCCN(Cc1ccccc1)C(=S)Nc1cccc(C)c1C,i,i,i,i,i,i,nt,nt
COC(=O)c1cccc(Nc2ncnc3ccc(C)cc23)c1,i,i,i,nt,i,i,nt,nt
Cc1cc(/C=N/NC(=O)c2cccs2)c(C)n1-c1ccccc1,i,i,i,i,i,i,nt,nt
Cc1nc2ccccc2n1Cc1ccccc1,i,i,i,i,i,i,nt,nt
COc1ccccc1-n1nnnc1SCC(=O)Nc1ccc(C)c(N)c1,i,i,i,i,94,i,81,58
Cc1ccc(C)c(NS(=O)(=O)c2ccc(OCC(=O)N3CCOCC3)cc2)c1,i,i,i,i,i,i,nt,nt
COc1cc2c(cc1NC(=O)c1cccc(S(=O)(=O)N(C)C)c1)oc1ccccc12,i,i,i,i,79,i,65,42
CCOC(=O)C1(C)CCCN1C(=O)c1ccc(OC)c(F)c1 (centres undefined),i,i,nt,nt,nt,nt,nt,nt
COc1cc2c(cc1NC(=O)C(C)OC(=O)/C=C/c1ccc(OC(F)F)cc1)oc1ccccc12 (centres undefined),i,i,i,i,144,i,107,30
COc1cccc(C(=O)NC2=NCCS2)c1,i,i,i,i,133,i,55,13
Cc1csc(NC(=O)c2ccc(S(C)(=O)=O)cc2)n1,i,i,i,i,i,i,nt,nt
CCc1nc2ccc(C(=O)N3CCN(C(=O)c4ccco4)CC3)cn2c1N(C)CCC(C)C,i,i,nt,nt,nt,nt,nt,nt
COc1ccccc1-c1nnc(NC(=O)C(C)C)s1,i,i,nt,i,84,nt,123,16
COc1cc2c(cc1NC(=O)Nc1ccc(C)cc1)oc1ccccc12,i,i,i,i,87,i,98,nt
Cc1ccccc1/C=N/NC(=O)c1cccnc1,i,i,i,i,i,i,nt,nt
COC(=O)c1c(-c2cccnc2)csc1NC(=O)c1ccc2c(c1)OCO2,i,i,i,i,114,i,i,i
Cc1cc(-c2nc3ccccc3o2)c2ccccc2n1,i,i,i,i,105,i,135,11
